Data set [1] can be described thus: Plasma half life in rat serum. The data set is classed as ADME, organism-based.
In data set [2] the target is Neurotensin receptor type 1 (Homo sapiens, UniProt P30989). In words: Evaluated for binding affinity by inhibiting binding of [125I]-Tyr(3)-NT to human Neurotensin receptor 1.
The target of data set [3] is Neurotensin receptor type 2 (Homo sapiens, UniProt O95665). In words: Evaluated for binding affinity by inhibiting binding of [125I]Tyr(3)-NT to human Neurotensin receptor 2.
The target in another data set is T1, Sortilin (Homo sapiens, UniProt Q99523).
T1 sequence (Q99523 whole entry): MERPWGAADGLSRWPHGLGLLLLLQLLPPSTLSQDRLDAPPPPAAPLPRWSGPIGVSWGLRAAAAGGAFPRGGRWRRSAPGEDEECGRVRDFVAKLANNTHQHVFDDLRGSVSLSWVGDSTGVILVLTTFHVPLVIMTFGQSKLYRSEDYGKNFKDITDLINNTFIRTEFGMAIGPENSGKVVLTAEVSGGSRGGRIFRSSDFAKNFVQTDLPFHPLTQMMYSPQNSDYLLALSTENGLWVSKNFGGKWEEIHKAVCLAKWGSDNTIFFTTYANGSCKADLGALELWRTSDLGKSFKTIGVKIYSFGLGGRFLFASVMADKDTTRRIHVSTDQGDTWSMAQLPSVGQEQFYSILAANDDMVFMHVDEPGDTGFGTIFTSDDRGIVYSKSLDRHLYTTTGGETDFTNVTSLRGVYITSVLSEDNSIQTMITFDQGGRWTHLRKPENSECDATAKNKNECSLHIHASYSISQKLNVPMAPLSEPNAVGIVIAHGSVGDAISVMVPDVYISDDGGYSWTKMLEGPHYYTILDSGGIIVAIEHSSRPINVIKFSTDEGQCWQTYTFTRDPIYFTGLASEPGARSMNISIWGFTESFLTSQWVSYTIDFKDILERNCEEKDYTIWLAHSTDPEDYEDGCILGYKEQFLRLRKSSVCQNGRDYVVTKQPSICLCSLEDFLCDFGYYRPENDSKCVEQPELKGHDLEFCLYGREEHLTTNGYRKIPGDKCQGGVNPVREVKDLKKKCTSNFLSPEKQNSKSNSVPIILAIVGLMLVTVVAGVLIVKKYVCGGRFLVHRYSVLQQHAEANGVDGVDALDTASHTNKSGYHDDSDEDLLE
In words: Evaluated for binding affinity by inhibiting binding of [125I]Tyr(3)-NT to human Neurotensin receptor 3. The essentials:
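Whole cells (2 × 10^5) transiently expressing human NTR-3, ~60 h post-transfection. Equilibrated 10 min in Earle's Tris-HEPES pH 7.5 with 0.1% glucose and 0.1% BSA, then incubated 30 min at 37 °C with 0.4 nM 125I-Tyr(3)-NT, 0.8 mM 1,10-phenanthroline and increasing peptide. Washed, lysed in 0.1 N NaOH, gamma-counted. Nonspecific binding with 1 µM NT. IC50 taken.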

Numbered stars: 1 amine (or outer) side, 2 acyl side, 3 side chain; on linkers, the order of the positions; unused ones are H or OH. Square brackets hold non-standard residues; d marks the D form. Peptide text beside a SMILES is read from it. X7 = CCNC(=N)NCCC[C@H](N)C(=O)/N=C(/N)NCCC[C@H](N[*:1])C(=O)[*:2]; X9 = NC1=NCCN1CCC[C@H](N[*:1])C(=O)[*:2]; Tle = CC(C)(C)[C@H](N)C(=O)O; hLys = NCCCCC[C@H](N)C(=O)O

Sequence of Neurotensin receptor type 1 (P30989 whole entry): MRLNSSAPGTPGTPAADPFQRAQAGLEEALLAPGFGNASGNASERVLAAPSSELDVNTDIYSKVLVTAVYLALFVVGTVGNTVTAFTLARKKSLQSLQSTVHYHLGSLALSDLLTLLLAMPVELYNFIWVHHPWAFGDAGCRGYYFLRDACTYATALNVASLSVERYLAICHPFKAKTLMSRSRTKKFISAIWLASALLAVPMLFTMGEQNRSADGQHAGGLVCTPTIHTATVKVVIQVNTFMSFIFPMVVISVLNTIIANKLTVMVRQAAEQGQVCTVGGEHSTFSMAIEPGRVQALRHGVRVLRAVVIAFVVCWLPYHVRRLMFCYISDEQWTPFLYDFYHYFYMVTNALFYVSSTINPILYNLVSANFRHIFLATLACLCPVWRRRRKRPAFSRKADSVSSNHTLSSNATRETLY
Sequence of Neurotensin receptor type 2 (O95665 whole entry): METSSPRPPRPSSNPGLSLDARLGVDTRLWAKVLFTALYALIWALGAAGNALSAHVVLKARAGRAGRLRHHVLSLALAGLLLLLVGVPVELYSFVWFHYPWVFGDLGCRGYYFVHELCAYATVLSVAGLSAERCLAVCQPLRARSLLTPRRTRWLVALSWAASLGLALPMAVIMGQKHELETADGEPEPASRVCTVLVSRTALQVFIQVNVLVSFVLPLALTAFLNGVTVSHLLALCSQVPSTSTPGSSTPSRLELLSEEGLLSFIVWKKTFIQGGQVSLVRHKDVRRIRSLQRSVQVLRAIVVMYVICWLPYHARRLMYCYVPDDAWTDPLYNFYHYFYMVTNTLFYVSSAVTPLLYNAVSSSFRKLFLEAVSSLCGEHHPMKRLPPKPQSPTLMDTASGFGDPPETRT

As a reminder, the half-life is the time in which the quantity being followed falls by half. A lower half-life goes with rapid decline. The IC50 is the concentration that inhibits the measured activity by half. Higher therefore signals lower potency. As for `CC[C@H](C)[C@H](NC(=O)[C@H](Cc1ccc(O)cc1)NC(=O)[C@@H]1CCCN1C(=O)[C@@H](N)CCC/N=C(/N)NC(=O)[C@@H](N)CCCCNC)C(=O)N[C@@H](CC(C)C)C(=O)O`, the half-life in data set [1] is 2.13 h. The IC50 worked out at 0.34 nM in data set [2], 1.8 nM in data set [3] and 1150 nM on Sortilin.
Regarding `CC[C@H](C)[C@H](NC(=O)[C@H](Cc1ccc(O)cc1)NC(=O)[C@@H]1CCCN1C(=O)[C@@H](N)CCC/N=C(/N)NC(=O)[C@@H](N)CCCCCNC)C(=O)N[C@@H](CC(C)C)C(=O)O`, the half-life in data set [1] is 3.52 h. The results for the half-maximal inhibitory concentration (IC50) (in data set [2]; in data set [3]; on Sortilin) were 0.52 nM, 6.9 nM and 400 nM, respectively.
In turn, `CC[C@H](C)[C@H](NC(=O)[C@H](Cc1ccc(O)cc1)NC(=O)[C@@H]1CCCN1C(=O)[C@@H](N)CCC/N=C(/N)NC(=O)[C@@H](N)CCCCN(C)C)C(=O)N[C@@H](CC(C)C)C(=O)O` displayed a half-life in data set [1] of 2.12 h. In addition, the IC50 in data set [2] came out at 0.4 nM; in data set [3], 2.8 nM; on Sortilin, 1620 nM.
Consider `CC[C@H](C)[C@H](NC(=O)[C@H](Cc1ccc(O)cc1)NC(=O)[C@@H]1CCCN1C(=O)[C@@H](N)CCC/N=C(/N)NC(=O)[C@@H](N)CCCN(C)C)C(=O)N[C@@H](CC(C)C)C(=O)O`, for which the concentration for half-maximal inhibition (IC50) came to 5.1 nM in data set [3] and 480 nM at Sortilin.
As for `CC[C@H](C)[C@H](NC(=O)[C@H](Cc1ccc(O)cc1)NC(=O)[C@@H]1CCCN1C(=O)[C@@H](N)CCCN=C(N)NC(=O)[C@@H](N)CCCCN)C(=O)N[C@@H](CC(C)C)C(=O)O`, the half-life in data set [1] worked out at 2.27 h. In addition, the values for the half-inhibitory concentration (IC50) (in data set [2]; in data set [3]; on Sortilin) were 0.3 nM, 2.1 nM and 512 nM, respectively.
On the same counts, the results for `CC(C)C[C@H](NC(=O)[C@@H](NC(=O)[C@H](Cc1c[nH]c2ccccc12)NC(=O)[C@@H]1CCCN1C(=O)[C@@H](N)CCCN=C(N)NC(=O)[C@@H](N)CCCCCN)C(C)(C)C)C(=O)O` (H-R(hLys)PW[Tle]L-OH) are greater than 24 h, 133 nM, 500 nM and 53700 nM.
With `CC[C@H](C)[C@H](NC(=O)[C@H](Cc1ccc(O)cc1)NC(=O)[C@@H]1CCCN1C(=O)[C@@H](N)CCC/N=C(/N)NC(=O)[C@@H](N)CCCN=C(N)N)C(=O)N[C@@H](CC(C)C)C(=O)O`, the half-life in data set [1] came to 2.9 h. Moreover, the concentration for half-maximal inhibition (IC50) was 0.4 nM in data set [2], 0.9 nM in data set [3] and 1740 nM at Sortilin.
In data set [1], `CC[C@H](C)[C@H](NC(=O)[C@H](Cc1ccc(O)cc1)NC(=O)[C@@H]1CCCN1C(=O)[C@@H](N)CCC/N=C(/N)NC(=O)[C@@H](N)CCCCCN(C)C)C(=O)N[C@@H](CC(C)C)C(=O)O` had a half-life of 2.1 h. Besides, the IC50 is 0.28 nM in data set [2], 3.5 nM in data set [3] and 700 nM on Sortilin.
The like results for `CC[C@H](C)[C@H](NC(=O)[C@H](Cc1ccc(O)cc1)NC(=O)[C@@H]1CCCN1C(=O)[C@@H](N)CCCN=C(N)NC(=O)[C@@H](N)CCCN)C(=O)N[C@@H](CC(C)C)C(=O)O` were, in that order, 2.23 h, 0.59 nM, 3 nM and 1400 nM.
Turning to `CC[C@H](C)[C@H](NC(=O)[C@H](Cc1ccc(O)cc1)NC(=O)[C@@H]1CCCN1C(=O)[C@@H](N)CCCNC(=N)NC(=O)[C@@H](N)CCCCC[N+](C)(C)C)C(=O)N[C@@H](CC(C)C)C(=O)O`, the half-life in data set [1] is 1.72 h. Further, the IC50 was 0.51 nM in data set [2], 3.1 nM in data set [3] and 550 nM on Sortilin.
For the molecule `CC[C@H](C)[C@H](NC(=O)[C@H](Cc1ccc(O)cc1)NC(=O)[C@@H]1CCCN1C(=O)[C@@H](N)CCCN=C(N)NC(=O)[C@@H](N)CCCNC)C(=O)N[C@@H](CC(C)C)C(=O)O`, the half-inhibitory concentration (IC50) was 3.5 nM in data set [3] and 640 nM on Sortilin.
In data set [1], `CCNC(=N)NCCC[C@H](N)C(=O)N[C@@H](CCCNC(=N)N)C(=O)N1CCC[C@H]1C(=O)N[C@@H](Cc1ccc(O)cc1)C(=O)N[C@H](C(=O)N[C@@H](CC(C)C)C(=O)O)[C@@H](C)CC` returned a half-life of 0.525 h.
With `CC[C@H](C)[C@H](NC(=O)[C@H](Cc1ccc(O)cc1)NC(=O)[C@@H]1CCCN1C(=O)[C@@H](N)CCCN=C(N)NC(=O)[C@@H](N)CCCN=C(N)NC)C(=O)N[C@@H](CC(C)C)C(=O)O`, the half-inhibitory concentration (IC50) in data set [3] was 0.67 nM; at Sortilin, 720 nM.
The molecule `CC[C@H](C)[C@H](NC(=O)[C@H](Cc1ccc(O)cc1)NC(=O)[C@@H]1CCCN1C(=O)[C@H](CCCNC(=N)N)NC(=O)[C@@H](N)CCCNC(=N)N)C(=O)N[C@@H](CC(C)C)C(=O)O` registered a half-life in data set [1] of 0.0983 h.
The same measure, in the same setting: with `CC[C@H](C)[C@H](NC(=O)[C@H](Cc1ccc(O)cc1)NC(=O)[C@@H]1CCCN1C(=O)[C@H](CCCNC(=N)N)NC(=O)[C@@H](N)CCCN=C(N)NC)C(=O)N[C@@H](CC(C)C)C(=O)O` the figure was 0.237 h.
For `CC(C)C[C@H](NC(=O)[C@@H](NC(=O)[C@H](Cc1ccc(O)cc1)NC(=O)[C@@H]1CCCN1C(=O)[C@@H](N)CCCN=C(N)NC(=O)[C@@H](N)CCCCCN)C(C)(C)C)C(=O)O` (H-R(hLys)PY[Tle]L-OH), the IC50 in data set [3] worked out at 11.1 nM; on Sortilin, 4000 nM.
For the molecule `CC[C@H](C)[C@H](NC(=O)[C@H](Cc1ccc(O)cc1)NC(=O)[C@@H]1CCCN1C(=O)[C@@H](N)CCC/N=C(/N)NC(=O)[C@@H](N)CCCN1CCN=C1N)C(=O)N[C@@H](CC(C)C)C(=O)O`, the IC50 in data set [3] worked out at 0.23 nM; on Sortilin, 590 nM.
Molecule `CC[C@H](C)[C@H](NC(=O)[C@H](Cc1ccc(O)cc1)NC(=O)[C@@H]1CCCN1C(=O)[C@@H](N)CCC/N=C(/N)NC(=O)[C@@H](N)CCCCCN)C(=O)N[C@@H](CC(C)C)C(=O)O` showed a half-life in data set [1] of 2.55 h. The concentration for half-maximal inhibition (IC50) is 0.38 nM in data set [2], 0.7 nM in data set [3] and 1200 nM at Sortilin.
In data set [1], `CC[C@H](C)[C@H](NC(=O)[C@H](Cc1ccc(O)cc1)NC(=O)[C@@H]1CCCN1C(=O)[C@H](CCCNC(=N)N)NC(=O)[C@@H](N)CCCN1CCN=C1N)C(=O)N[C@@H](CC(C)C)C(=O)O` (H-[X9]RPYIL-OH) came in with a half-life of 0.275 h.
In data set [1], `CC(C)C[C@H](NC(=O)[C@@H](NC(=O)[C@H](Cc1ccc(O)cc1)NC(=O)[C@@H]1CCCN1C(=O)[C@H](CCCNC(=N)N)NC(=O)[C@@H](N)CCCCCN)C(C)(C)C)C(=O)O` (H-[hLys]RPY[Tle]L-OH) returned a half-life greater than 24 h. The molecule also returned a concentration for half-maximal inhibition (IC50) in data set [2] of 5.71 nM.
Turning to `CCNC(=N)NCCC[C@H](N)C(=O)/N=C(/N)NCCC[C@H](N)C(=O)N1CCC[C@H]1C(=O)N[C@@H](Cc1ccc(O)cc1)C(=O)N[C@H](C(=O)N[C@@H](CC(C)C)C(=O)O)[C@@H](C)CC` (H-[X7]PYIL-OH), the figures for the IC50 (in data set [3]; on Sortilin) were 0.3 nM and 480 nM, respectively.

Source of the values: ChEMBL document CHEMBL1145090, “In vitro analysis of stable, receptor-selective neurotensin[8-13] analogues” (J Med Chem, 2003).
